A selection: hits, their analogues and other compounds. The true share with any hit is near 3.8%.
MrgX1 PAM: allosterically activates human MrgX1 receptor signaling; Q96LB2; MrgX1-HEK293, Fluo-4 calcium flux, FDSS; active compounds read high; B-score at 10 µM; 310,000 tested, 0.63% active; AID 588675;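 active = plate-corrected calcium response at least 3 library SD above typical, normal starting fluorescence, not activating the receptor alone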;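 note: compound read alongside a low EC10 to EC30 dose of BAM8-22 agonist; peak minus trough fluorescence over baseline measured at the second addition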
Target sequence (Q96LB2 whole entry, looked up): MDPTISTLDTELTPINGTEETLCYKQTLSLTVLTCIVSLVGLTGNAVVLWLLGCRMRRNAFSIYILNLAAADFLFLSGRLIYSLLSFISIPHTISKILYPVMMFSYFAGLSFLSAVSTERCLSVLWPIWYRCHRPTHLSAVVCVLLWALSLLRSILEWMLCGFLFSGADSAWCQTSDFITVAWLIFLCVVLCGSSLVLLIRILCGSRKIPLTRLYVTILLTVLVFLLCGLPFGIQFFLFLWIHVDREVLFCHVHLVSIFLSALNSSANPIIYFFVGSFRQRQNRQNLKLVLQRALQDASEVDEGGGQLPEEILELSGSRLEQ
RGS4 pot: RGS4 potentiation or activation; HEK293 M3R/inducible RGS4, carbachol calcium flux Fluo4; active compounds read low; B-score at 10 µM; 310,000 tested, 0.92% active; AID 463111;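 active = B-score of the integrated calcium signal more than 4 SD below the library mean, with starting fluorescence not abnormally high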;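 note: negative B-score means reduced calcium response which marks RGS4 activation or potentiation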
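System: HEK293 FlpIn-TREx cells, stable M3R, doxycycline-inducible RGS4. Timing: overnight RGS4 induction, 30 min dye load 37 °C, 20 min compound RT. Also added: carbachol, ECmax concentration. Measured by: Fluo4 fluorescence kinetic imaging of calcium. Evaluation: integrated calcium ratio converted to B score.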
RGS4 inh: inhibitors of human RGS4; HEK293 M3R/RGS4 inducible, Fluo-4 calcium flux; active compounds read high; triggered by carbachol at its EC20; B-score at 10 µM; 310,000 tested, 0.45% active;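 active = B-score, a plate-corrected calcium signal, over three deviations above library mean, with baseline fluorescence within five deviations of library mean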;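 note: RGS4 expression induced by doxycycline in cells with stable M3 receptor; B-score is computed from the integrated fluorescence ratio over baseline after carbachol; higher B-score means a larger calcium signal and so more RGS4 inhibition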
Target sequence (P49798 whole entry, looked up): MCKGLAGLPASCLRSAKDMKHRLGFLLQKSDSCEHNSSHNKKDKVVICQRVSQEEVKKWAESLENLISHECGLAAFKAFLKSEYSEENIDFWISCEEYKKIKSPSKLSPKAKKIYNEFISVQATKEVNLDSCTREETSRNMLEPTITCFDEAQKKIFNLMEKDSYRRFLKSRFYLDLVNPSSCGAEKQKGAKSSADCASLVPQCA
MrgX1 agonist: agonists of human MrgX1 receptor; Q96LB2; MrgX1-HEK293 cells, Fluo-4 calcium fluorescence, agonist mode; active compounds read high; B-score at 10 µM; 310,000 tested, 0.44% active;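 active = calcium response B-score plate-corrected fluorescence ratio at least 3 library SD, with starting fluorescence B-score inside 5 SD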
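Material: HEK293 cells stably expressing human MrgX1 receptor | Quantity: 15,000 cells per well | Times: Cells plated overnight, dye loaded 0.5 h 37 °C, 0.5 h room temperature | Measured by: Kinetic Fluo-4 NW fluorescence of intracellular calcium | Control set: Positive and negative controls per plate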
MrgX1 antag: human MrgX1 receptor antagonism, primary screen; MRGX1-HEK293 calcium flux, Fluo-4, BAM8-22 antagonism; active compounds read low; B-score at 10 µM; 310,000 tested, 1.3% active; AID 588676;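 active = calcium-response B-score plate-corrected more than 3 library SD below zero, starting fluorescence within 5 deviations, no agonist response on first addition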;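 note: peak minus trough fluorescence over baseline after final BAM8-22 challenge near maximal dose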
Hep lipid drop: hepatic lipid droplet formation modulation | AML12 mouse hepatocytes, oleate lipid droplets, BODIPY imaging | inhibition, % at 6.5 µM | 240,000 tested, 0.4% active | AID 1656;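 active = lipid droplet intensity inhibited by at least 50%, with more than 500 cells counted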
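Material – mouse AML12 hepatocyte cell line, fixed after treatment · Compound dosing – one dose, 6.5 µM compound · Times – compound with oleate, overnight · Measured by – Image-based BODIPY and DAPI two-channel analysis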
MrgX1 allo conf: confirmation of human MrgX1 receptor positive allosteric modulators; activation (ratio percentage), % at 10 µM; MrgX1-HEK293, Fluo-4 calcium fluorescence, FDSS; 1,200 tested, 13% active; shares compounds with MrgX1 PAM; AID 602413;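 active = ratio at least 3 SD above the weak peptide control, stable starting fluorescence, no direct agonism earlier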;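 note: compound followed by low BAM8-22 agonist challenge near EC20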
HEK293 Ca flux: counter-screen for MrgX1 antagonists: effect in parental HEK293 cells; AID 624111; Fluo-4 calcium fluorescence, FDSS; 4,000 tested, 2% active; shares compounds with MrgX1 antag; fluorescence ratio F(max-min)/F0 at 10 µM;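 active = duplicate-averaged calcium fluorescence ratio at least three times the standard deviation of buffer wells, a nonspecific response in parental cells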
HEK293 Ca counter: activity in parental HEK293 cells without MrgX1. shares compounds with MrgX1 antag. parental HEK293 calcium flux, Fluo-4 fluorescence ratio; active compounds read high. fluorescence ratio F(max-min)/F0 at 10 µM. 4,000 tested, 0.4% active;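 active = calcium fluorescence ratio, averaged over duplicates, at least 3 SD of the buffer-well ratio, meaning a nonspecific response in receptor-free cells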;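 note: untransfected parental HEK293 lacking MrgX1 used as counterscreen for MrgX1 allosteric activators; fluorescence change taken during the second addition on a kinetic imager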
HEK293 Ca cntr2: counter-screen for MrgX1 activators: effect in parental HEK293 cells; shares compounds with MrgX1 antag; Fluo-4 calcium fluorescence (FDSS); active compounds read high; fluorescence ratio F(max-min)/F0 at 10 µM; 4,000 tested, 8.7% active;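 active = calcium fluorescence ratio at least three times the spread of buffer wells, meaning a non-specific response in parental cells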
Each line names hits and unclear results; the compound was inactive in the other large screens (follow-up assays come after a bar, where shown).

Cc1ccc(Oc2ncnc3sccc23)cc1	MrgX1 PAM 17.1 | MrgX1 allo conf 2.5% | HEK293 Ca flux inactive | HEK293 Ca counter inactive | HEK293 Ca cntr2 inactive
CCc1nn2c(N)c(/C=C3\C=Nc4ccccc43)c(=O)nc2s1	MrgX1 PAM 6.8 | MrgX1 allo conf 12% | HEK293 Ca flux inactive | HEK293 Ca counter inactive | HEK293 Ca cntr2 inactive
Cc1nn2c(-c3ccccn3)ccnc2c1Br	none
Cc1c(C(C)(C)C)c(C=S)n2ccccc12	MrgX1 PAM 8.5 | MrgX1 allo conf inactive | HEK293 Ca flux inactive | HEK293 Ca counter inactive | HEK293 Ca cntr2 inactive
Cc1noc(C)c1S(=O)(=O)N1CCCC1C(=O)O (stereo not drawn)	none
CC1CC(=O)C2=C(C1)Nc1ncnn1C2c1ccccc1 (stereo not drawn)	none
Cn1c(=O)c2c(nc(N3CCCCCC3)n2CCSc2nc3ccccc3o2)n(C)c1=O	MrgX1 PAM 7.12 (no result: Hep lipid drop) | MrgX1 allo conf inactive | HEK293 Ca flux inactive | HEK293 Ca counter inactive | HEK293 Ca cntr2 inactive
COCCn1cnc2c(c1=O)c1nc3ccccc3nc1n2/N=C/c1ccco1	none
CCN1CCN(C(=O)C2COc3ccccc3O2)CC1 (stereo not drawn)	none
COc1ccc(CC(=O)O/N=C(\N)Cc2ccc(OC)cc2)cc1	none (no result: Hep lipid drop)
Cc1ccsc1C(=O)OCC(=O)N1CCc2ccccc2C1	MrgX1 PAM 8.9 | MrgX1 allo conf inactive | HEK293 Ca flux inactive | HEK293 Ca counter inactive | HEK293 Ca cntr2 inactive
Cc1ccc(S(=O)(=O)c2nnn(-c3cccc(F)c3)c2N)cc1	MrgX1 PAM 8.9 | MrgX1 allo conf inactive | HEK293 Ca flux inactive | HEK293 Ca counter inactive | HEK293 Ca cntr2 inactive
COc1ccc(CCNC(=O)C2Cc3ccccc3C(=O)O2)cc1 (stereo not drawn)	MrgX1 PAM 14 | MrgX1 allo conf inactive | HEK293 Ca flux inactive | HEK293 Ca counter inactive | HEK293 Ca cntr2 inactive
CCC(=O)N(CCc1ccccc1)Cc1cc2cc(OC)ccc2[nH]c1=O	MrgX1 PAM 10 | MrgX1 allo conf inactive | HEK293 Ca flux inactive | HEK293 Ca counter inactive | HEK293 Ca cntr2 inactive
CCCNC(=O)C1CC(c2ccc(C(F)(F)F)cc2)=NO1 (stereo not drawn)	none (no result: Hep lipid drop)
Cc1cnn(-c2cc(Oc3ccccc3)ncn2)c1	MrgX1 PAM 8.8 (no result: Hep lipid drop) | MrgX1 allo conf inactive | HEK293 Ca flux inactive | HEK293 Ca counter inactive | HEK293 Ca cntr2 inactive
Nc1nc2ccccc2n1CCOc1ccc(Cl)cc1	MrgX1 PAM 6.58 | MrgX1 allo conf inactive | HEK293 Ca flux inactive | HEK293 Ca counter inactive | HEK293 Ca cntr2 inactive
CCOC(=O)c1sc(Nc2ccccc2Cl)nc1C	MrgX1 PAM 13 | MrgX1 allo conf inactive | HEK293 Ca flux inactive | HEK293 Ca counter inactive | HEK293 Ca cntr2 inactive
CCNc1nc(OC)nc(N2CCC(Cc3ccccc3)CC2)n1	none
O=C(NCCc1csc(-c2cccnc2)n1)c1cccc(Cl)c1	MrgX1 PAM 9.6 | MrgX1 allo conf inactive | HEK293 Ca flux inactive | HEK293 Ca counter inactive | HEK293 Ca cntr2 inactive
CCN(CC)S(=O)(=O)c1ccc(C(=O)Nc2ccc3c(c2)OCO3)cc1	none
CCOC(=O)Cc1csc(NC(=O)CSc2nc3cccnc3n2CC)n1	MrgX1 PAM 7.3 (no result: Hep lipid drop) | MrgX1 allo conf inactive | HEK293 Ca flux inactive | HEK293 Ca counter inactive | HEK293 Ca cntr2 inactive
Cc1ccc(C2(C)NC(=O)N(CC(=O)NCCC3=CCCCC3)C2=O)cc1 (stereo not drawn)	none
COc1ccccc1NC(=O)c1ccccc1NS(=O)(=O)c1cccs1	MrgX1 PAM 54 | MrgX1 allo conf 29% | HEK293 Ca flux inactive | HEK293 Ca counter inactive | HEK293 Ca cntr2 inactive
CC(CCc1ccc(O)cc1)NC1c2ccccc2-c2ccccc21 (stereo not drawn)	MrgX1 PAM 7.1 | MrgX1 allo conf inactive | HEK293 Ca flux inactive | HEK293 Ca counter inactive | HEK293 Ca cntr2 inactive
COC(=O)Cc1ccc(NC(=O)c2ccc(Br)o2)cc1	none
CC1CCCCN1S(=O)(=O)Cc1ccccc1Cl (stereo not drawn)	none (no result: Hep lipid drop)
COc1ccc(NC(=O)CN2C(=O)COc3ccc(C)cc32)cc1	none
Cc1cc(C)c(C#N)c(Sc2ccc(N)cc2)n1	MrgX1 PAM 12 | MrgX1 allo conf inactive | HEK293 Ca flux inactive | HEK293 Ca counter inactive | HEK293 Ca cntr2 inactive
COc1ccc(/C=C2\SC(=S)N(CCCC(=O)Nc3ccccc3C(=O)O)C2=O)cc1OC	MrgX1 PAM 22 | MrgX1 allo conf inactive | HEK293 Ca flux inactive | HEK293 Ca counter inactive | HEK293 Ca cntr2 53
COCCn1ccc2c(OCC(=O)Nc3cccc(NC(C)=O)c3)cccc2c1=O	none (no result: Hep lipid drop)
COc1ccc(CC(=O)N2CCC(c3ccccc3)C2)cc1 (stereo not drawn)	MrgX1 PAM 8 | MrgX1 allo conf inactive | HEK293 Ca flux inactive | HEK293 Ca counter inactive | HEK293 Ca cntr2 inactive
COc1cc(C=O)ccc1Oc1nnnn1-c1ccc(C(N)=O)cc1	none
O=C(COC(=O)c1ccc[n+]([O-])c1)Nc1c(Br)cc([N+](=O)[O-])cc1Br	none
O=C(CSc1nc2ccccc2[nH]1)NCc1ccc(F)cc1	MrgX1 PAM 9.5 | MrgX1 allo conf inactive | HEK293 Ca flux inactive | HEK293 Ca counter inactive | HEK293 Ca cntr2 inactive
CCOC(=O)C1=C(C)OC(N)=C(C#N)C1c1ccc(C)o1 (stereo not drawn)	none
CC(=O)c1ccc(N2CCN(S(=O)(=O)c3cn(C)c(C)n3)CC2)cc1	none
CC12CCC(C(=O)Nc3nc4ccc(Br)cc4s3)(OC1=O)C2(C)C (stereo not drawn)	MrgX1 PAM 17 | MrgX1 allo conf 6.5% | HEK293 Ca flux inactive | HEK293 Ca counter inactive | HEK293 Ca cntr2 inactive
CC(=O)c1ccc(NC(=O)Oc2ccccc2)cc1	none
CCOc1ccccc1NC(=O)Cc1coc2ccc(C)cc12	MrgX1 PAM 13.8 | MrgX1 allo conf inactive | HEK293 Ca flux inactive | HEK293 Ca counter inactive | HEK293 Ca cntr2 inactive
CCc1cccc(NC(=O)c2ccc(NS(=O)(=O)c3c(C)noc3C)cc2)c1	MrgX1 PAM 15.4 (no result: Hep lipid drop) | MrgX1 allo conf 15.0% | HEK293 Ca flux inactive | HEK293 Ca counter inactive | HEK293 Ca cntr2 inactive

From PubChem
